As a reminder, the logD is lipophilicity at a set pH, counting ionised and neutral species. In general, IC50 refers to the midpoint of a concentration-inhibition curve. The term CLint scaled denotes the rate of metabolic loss divided by the concentration. Read a high CLint scaled as rapid turnover. Usually solubility stands for the dissolved amount per volume that the medium holds.

The subject of data set [1] is Plasma. The data set can be described thus: Stability in rat plasma. The data set is classed as ADME, cell-free.
The nature of data set [2]: Lipophilicity, log D of the compound by HPLC method. The data set is classed as physicochemical. The note with it: read-out: logD.
Data set [3] has as its target T1, Orexin receptor type 2 (Homo sapiens, UniProt O43614).
T1 sequence (O43614 whole entry): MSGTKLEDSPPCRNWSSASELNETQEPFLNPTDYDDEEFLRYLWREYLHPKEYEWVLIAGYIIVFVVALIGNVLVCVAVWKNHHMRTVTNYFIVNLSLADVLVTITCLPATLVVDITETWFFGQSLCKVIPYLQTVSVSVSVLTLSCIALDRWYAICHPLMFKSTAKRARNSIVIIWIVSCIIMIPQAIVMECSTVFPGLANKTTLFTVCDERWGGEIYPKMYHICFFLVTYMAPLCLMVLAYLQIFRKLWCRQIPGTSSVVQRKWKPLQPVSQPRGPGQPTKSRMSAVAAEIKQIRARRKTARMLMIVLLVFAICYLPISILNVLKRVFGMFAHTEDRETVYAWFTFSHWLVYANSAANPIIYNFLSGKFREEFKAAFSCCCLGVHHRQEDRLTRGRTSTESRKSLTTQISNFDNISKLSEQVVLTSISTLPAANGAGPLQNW
Briefly: Antagonist activity against human OX2R expressed in CHOK1 cells assessed as inhibition of orexin A-induced […] Ca2+ mobilization by FLIPR assay. The data set is classed as functional, cell-based, CHO-K1. An outline of the steps: (§1)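 Cell-based FLIPR assay measuring Ca2+ flux as the functional read-out of orexin receptor antagonism. Target is the human orexin receptor expressed in CHO-K1 cells.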
Background: Calcium flux is commonly read through the fluorescence of an indicator in the cells.

Data set [4] can be described thus: Intrinsic clearance in human microsomes. The data set is classed as ADME, Microsome.
A short description of data set [5]: Solubility of the compound at pH 7. The data set is classed as physicochemical. The note with it: buffer, read-out: solubility.
In data set [6] the target is T2, Orexin/Hypocretin receptor type 1 (Homo sapiens, UniProt O43613).
T2 sequence (O43613 whole entry): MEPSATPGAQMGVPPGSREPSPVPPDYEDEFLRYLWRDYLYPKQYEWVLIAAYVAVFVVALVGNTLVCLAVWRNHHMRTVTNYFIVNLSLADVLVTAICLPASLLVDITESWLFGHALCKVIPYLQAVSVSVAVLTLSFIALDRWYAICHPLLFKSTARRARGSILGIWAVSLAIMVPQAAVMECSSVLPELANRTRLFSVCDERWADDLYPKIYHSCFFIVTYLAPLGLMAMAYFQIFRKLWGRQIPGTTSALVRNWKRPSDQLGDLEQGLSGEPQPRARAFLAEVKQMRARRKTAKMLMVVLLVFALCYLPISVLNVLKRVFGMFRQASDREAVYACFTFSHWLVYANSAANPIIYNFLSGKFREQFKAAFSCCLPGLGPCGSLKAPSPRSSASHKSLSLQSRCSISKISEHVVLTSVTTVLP
Briefly: Antagonist activity against human OX1R expressed in CHOK1 cells assessed as inhibition of orexin A-induced […] Ca2+ mobilization by FLIPR assay. The data set is classed as functional, cell-based, CHO-K1. An outline of the steps:
as §1

Data set [7] deals with CHO-K1. The data set can be described thus: Selectivity index, ratio of IC50 for human OX1R expressed in CHOK1 cells to IC50 for human OX2R expressed in CHOK1 cells by FLIPR assay. The data set is classed as cell-based. In short, it runs like this: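 Ratio of OX1R FLIPR IC50 to OX2R FLIPR IC50. Both come from Ca2+-flux assays on human orexin receptors expressed in CHO-K1 cells, each averaged over n ≥ 2 experiments.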

Data set [8] has as its system Plasma. Briefly: Stability in human plasma. The data set is classed as ADME, cell-free.

In brackets after ≈: the same amount, converted by molar mass. A value given as a limit tells only on which side of the number the result lay.

Regarding `COC(=O)c1ccccc1C(=O)N1C[C@H](Oc2cc(C#N)ccn2)CC[C@H]1C`, the Stability entry in data set [1] and in data set [8] was “Unstable” throughout. The logD in data set [2] was 2.9. The IC50 amounted to 0.021 µM in data set [3] and 10 µM in data set [6]. In addition, the CLint scaled in data set [4] is under 16 mL/min/kg. Besides, in data set [5], the solubility stood at 151 µM (≈ 57.3 µg/mL). Also, the Ratio IC50 in data set [7] is over 490.

For the origin of these results see ChEMBL document CHEMBL3425449, “Identification of MK-8133: An orexin-2 selective receptor antagonist with favorable development properties” (Bioorg Med Chem Lett, 2015).
